Laboratory results published in ChEMBL document CHEMBL1138205, “Novel heterobivalent tacrine derivatives as cholinesterase inhibitors with notable selectivity toward butyrylcholinesterase” (J Med Chem, 2006).
pIC50: −log10 of the molar value. Active and inactive are the calls of the source. The calls are words filed in the database; no cut-off is given here.

Target: Acetylcholinesterase (Electrophorus electricus) (UniProt O42275)
Assay: (§1) Inhibition of Electrophorus electricus AChE

Acetylcholinesterase (Electrophorus electricus), sequence (O42275 24-633 limits assumed): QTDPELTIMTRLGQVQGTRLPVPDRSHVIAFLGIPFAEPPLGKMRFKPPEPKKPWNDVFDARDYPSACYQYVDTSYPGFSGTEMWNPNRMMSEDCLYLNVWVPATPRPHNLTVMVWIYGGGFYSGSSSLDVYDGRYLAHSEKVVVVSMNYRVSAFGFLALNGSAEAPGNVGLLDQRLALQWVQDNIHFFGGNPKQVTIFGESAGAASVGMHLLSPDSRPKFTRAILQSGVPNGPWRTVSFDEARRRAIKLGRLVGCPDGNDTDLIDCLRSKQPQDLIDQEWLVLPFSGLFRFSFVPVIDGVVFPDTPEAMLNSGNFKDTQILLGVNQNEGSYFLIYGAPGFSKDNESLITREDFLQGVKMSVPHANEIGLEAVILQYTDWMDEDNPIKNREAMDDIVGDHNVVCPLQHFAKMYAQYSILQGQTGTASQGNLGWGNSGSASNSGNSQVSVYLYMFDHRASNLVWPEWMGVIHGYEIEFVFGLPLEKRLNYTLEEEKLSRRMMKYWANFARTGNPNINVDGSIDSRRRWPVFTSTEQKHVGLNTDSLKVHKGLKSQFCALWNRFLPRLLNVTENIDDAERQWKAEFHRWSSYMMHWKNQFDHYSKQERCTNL

| SMILES | Activity [nM] |
| --- | --- |
| COc1cc(C(=O)NCCCCCCCC(=O)NNc2c3c(nc4ccccc24)CCCC3)cc(OC)c1OC | 3.23 |

Target: Acetylcholinesterase (Electrophorus electricus, UniProt O42275)
Sequence (O42275 whole entry): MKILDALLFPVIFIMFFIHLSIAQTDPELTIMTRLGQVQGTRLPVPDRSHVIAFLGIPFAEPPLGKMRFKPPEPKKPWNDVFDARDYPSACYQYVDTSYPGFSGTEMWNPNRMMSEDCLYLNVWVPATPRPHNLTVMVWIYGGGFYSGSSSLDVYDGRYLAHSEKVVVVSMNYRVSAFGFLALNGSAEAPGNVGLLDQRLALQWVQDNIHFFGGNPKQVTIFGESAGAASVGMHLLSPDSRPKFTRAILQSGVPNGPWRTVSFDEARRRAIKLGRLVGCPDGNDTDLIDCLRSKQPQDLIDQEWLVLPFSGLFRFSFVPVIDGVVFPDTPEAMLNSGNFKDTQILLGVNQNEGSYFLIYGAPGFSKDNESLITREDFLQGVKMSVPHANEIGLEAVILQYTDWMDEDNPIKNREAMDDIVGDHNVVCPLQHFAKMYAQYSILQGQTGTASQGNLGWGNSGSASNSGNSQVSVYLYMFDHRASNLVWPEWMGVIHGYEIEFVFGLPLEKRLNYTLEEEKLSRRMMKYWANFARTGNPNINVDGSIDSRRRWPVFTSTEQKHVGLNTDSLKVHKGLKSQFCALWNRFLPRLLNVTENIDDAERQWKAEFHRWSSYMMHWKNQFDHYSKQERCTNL
Assay: as §1

| SMILES | pIC50 |
| --- | --- |
| NNc1c2c(nc3ccccc13)CCCC2 | 4.89 |
| COc1cc(C(=O)NCCCCCCC(=O)NNc2c3c(nc4ccccc24)CCCC3)cc(OC)c1OC | 8.01 |
| COc1cc(C(=O)NCCC(=O)NNc2c3c(nc4ccccc24)CCCC3)cc(OC)c1OC | 7.00 |
| COc1cc(C(=O)NCCCCCCCC(=O)NNc2c3c(nc4ccccc24)CCCC3)cc(OC)c1OC | 8.49 |
| COc1cc(C(=O)NCCCCC(=O)NNc2c3c(nc4ccccc24)CCCC3)cc(OC)c1OC | 7.69 |
| COc1cc(CCC(=O)NCCC(=O)NNc2c3c(nc4ccccc24)CCCC3)cc(OC)c1OC | 6.99 |
| COc1cc(C(=O)NNc2c3c(nc4ccccc24)CCCC3)cc(OC)c1OC | 5.65 |
| COc1cc(CCC(=O)NCC(=O)NNc2c3c(nc4ccccc24)CCCC3)cc(OC)c1OC | 6.91 |
| COc1cc(CCC(=O)NCCCC(=O)NNc2c3c(nc4ccccc24)CCCC3)cc(OC)c1OC | 7.28 |
| COc1cc(C(=O)NCCCCCCCC(=O)NN)cc(OC)c1OC | 4.74 |
| CCOCC(=O)CCCCCCCNC(=O)c1cc(OC)c(OC)c(OC)c1 | < 3.60 |
| COc1cc(C(=O)NCC(=O)NNc2c3c(nc4ccccc24)CCCC3)cc(OC)c1OC | 6.98 |
| COc1cc(C(=O)NCCCCCC(=O)NNc2c3c(nc4ccccc24)CCCC3)cc(OC)c1OC | 7.70 |
| COc1cc(C(=O)NCCCC(=O)NNc2c3c(nc4ccccc24)CCCC3)cc(OC)c1OC | 7.22 |
| COc1cc(CCC(=O)NCCCCC(=O)NNc2c3c(nc4ccccc24)CCCC3)cc(OC)c1OC | 7.26 |
| COc1cc(CCC(=O)NCCCCCC(=O)NNc2c3c(nc4ccccc24)CCCC3)cc(OC)c1OC | 7.69 |

Target: Acetylcholinesterase (Torpedo californica, UniProt P04058)
Sequence (P04058 whole entry): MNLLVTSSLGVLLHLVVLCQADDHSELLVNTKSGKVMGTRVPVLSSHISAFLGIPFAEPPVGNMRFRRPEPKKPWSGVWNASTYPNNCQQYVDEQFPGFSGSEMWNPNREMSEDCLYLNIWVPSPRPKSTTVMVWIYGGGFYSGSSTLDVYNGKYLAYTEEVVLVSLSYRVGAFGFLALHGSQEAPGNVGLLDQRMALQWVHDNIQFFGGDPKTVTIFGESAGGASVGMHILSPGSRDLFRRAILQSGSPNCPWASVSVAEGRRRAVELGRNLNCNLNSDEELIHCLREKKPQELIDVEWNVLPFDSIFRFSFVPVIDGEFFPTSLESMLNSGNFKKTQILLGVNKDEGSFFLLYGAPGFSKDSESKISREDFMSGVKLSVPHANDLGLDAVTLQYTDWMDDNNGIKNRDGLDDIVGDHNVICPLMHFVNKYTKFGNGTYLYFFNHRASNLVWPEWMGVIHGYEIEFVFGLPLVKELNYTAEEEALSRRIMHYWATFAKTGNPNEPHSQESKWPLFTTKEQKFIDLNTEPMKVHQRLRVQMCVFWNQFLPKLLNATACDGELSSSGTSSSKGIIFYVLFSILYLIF
Assay: Inhibition of Torpedo californica AChE
Set-up: species or system Tetronarce californica
Method in brief: (§2)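 Ellman-type spectrophotometric assay at 412 nm in 100 mM sodium phosphate, 100 mM NaCl, pH 7.3, with DTNB. Enzymes: E. electricus AChE (soluble G4), recombinant T. californica AChE (Pichia pastoris, G4), recombinant human AChE (HEK 293, G2/G4), human plasma BChE (G4). Enzyme (~3 U/mL stock) and inhibitor preincubated 15 min at 25 °C. Acetylthiocholine (AChE) or butyrylthiocholine (BChE) then started the reaction. IC50 in duplicate from ≥4 inhibitor concentrations.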

| SMILES | pIC50 |
| --- | --- |
| CCN(CC)C(C)C(=O)N1c2ccccc2Sc2ccccc21 (stereo not drawn) | 4.46 |
| COc1cc(C(=O)NCCCCCCC(=O)NNc2c3c(nc4ccccc24)CCCC3)cc(OC)c1OC | 7.60 |
| COc1cc(C(=O)NCCC(=O)NNc2c3c(nc4ccccc24)CCCC3)cc(OC)c1OC | 7.31 |
| COc1cc(C(=O)NCCCCCCCC(=O)NNc2c3c(nc4ccccc24)CCCC3)cc(OC)c1OC | 7.76 |
| COc1cc(C(=O)NCCCCC(=O)NNc2c3c(nc4ccccc24)CCCC3)cc(OC)c1OC | 7.74 |
| COc1cc(CCC(=O)NCCC(=O)NNc2c3c(nc4ccccc24)CCCC3)cc(OC)c1OC | 7.16 |
| COc1cc(C(=O)NNc2c3c(nc4ccccc24)CCCC3)cc(OC)c1OC | 7.68 |
| COc1cc(CCC(=O)NCC(=O)NNc2c3c(nc4ccccc24)CCCC3)cc(OC)c1OC | 7.40 |
| COc1cc(CCC(=O)NCCCC(=O)NNc2c3c(nc4ccccc24)CCCC3)cc(OC)c1OC | 6.80 |
| COc1cc(C(=O)NCC(=O)NNc2c3c(nc4ccccc24)CCCC3)cc(OC)c1OC | 6.79 |
| COc1cc(C(=O)NCCCCCC(=O)NNc2c3c(nc4ccccc24)CCCC3)cc(OC)c1OC | 7.25 |
| COc1cc(CCC(=O)NNc2c3c(nc4ccccc24)CCCC3)cc(OC)c1OC | 7.40 |
| COc1cc(C(=O)NCCCC(=O)NNc2c3c(nc4ccccc24)CCCC3)cc(OC)c1OC | 7.58 |
| COc1cc(CCC(=O)NCCCCC(=O)NNc2c3c(nc4ccccc24)CCCC3)cc(OC)c1OC | 6.99 |
| COc1cc(CCC(=O)NCCCCCC(=O)NNc2c3c(nc4ccccc24)CCCC3)cc(OC)c1OC | 7.40 |

Target: T1, Acetylcholinesterase (Homo sapiens, UniProt P22303)
T1 sequence (P22303 whole entry): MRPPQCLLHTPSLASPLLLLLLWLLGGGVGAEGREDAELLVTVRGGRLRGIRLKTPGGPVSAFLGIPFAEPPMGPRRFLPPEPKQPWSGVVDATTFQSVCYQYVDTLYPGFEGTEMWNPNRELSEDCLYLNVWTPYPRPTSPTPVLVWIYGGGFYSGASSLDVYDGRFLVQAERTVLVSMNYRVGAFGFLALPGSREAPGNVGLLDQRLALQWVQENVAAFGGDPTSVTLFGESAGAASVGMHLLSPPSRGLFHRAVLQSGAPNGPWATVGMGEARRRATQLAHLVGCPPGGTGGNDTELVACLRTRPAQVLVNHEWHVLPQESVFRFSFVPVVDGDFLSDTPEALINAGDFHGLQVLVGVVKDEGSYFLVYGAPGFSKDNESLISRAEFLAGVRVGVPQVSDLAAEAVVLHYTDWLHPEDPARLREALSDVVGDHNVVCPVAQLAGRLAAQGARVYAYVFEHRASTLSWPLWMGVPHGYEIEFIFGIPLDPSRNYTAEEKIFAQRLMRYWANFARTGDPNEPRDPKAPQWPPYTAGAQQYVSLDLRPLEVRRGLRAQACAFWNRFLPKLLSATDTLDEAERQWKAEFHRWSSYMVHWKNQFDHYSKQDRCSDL
Assay: Inhibition of human AChE
Method in brief: as §2

| SMILES | pIC50 |
| --- | --- |
| COc1cc(C(=O)NCCCCCCC(=O)NNc2c3c(nc4ccccc24)CCCC3)cc(OC)c1OC | 8.25 |
| COc1cc(C(=O)NCCC(=O)NNc2c3c(nc4ccccc24)CCCC3)cc(OC)c1OC | 7.05 |
| COc1cc(C(=O)NCCCCCCCC(=O)NNc2c3c(nc4ccccc24)CCCC3)cc(OC)c1OC | 8.28 |
| COc1cc(C(=O)NCCCCC(=O)NNc2c3c(nc4ccccc24)CCCC3)cc(OC)c1OC | 7.77 |
| COc1cc(CCC(=O)NCCC(=O)NNc2c3c(nc4ccccc24)CCCC3)cc(OC)c1OC | 6.87 |
| COc1cc(C(=O)NNc2c3c(nc4ccccc24)CCCC3)cc(OC)c1OC | 6.41 |
| COc1cc(CCC(=O)NCC(=O)NNc2c3c(nc4ccccc24)CCCC3)cc(OC)c1OC | 7.39 |
| COc1cc(CCC(=O)NCCCC(=O)NNc2c3c(nc4ccccc24)CCCC3)cc(OC)c1OC | 7.14 |
| COc1cc(C(=O)NCC(=O)NNc2c3c(nc4ccccc24)CCCC3)cc(OC)c1OC | 7.29 |
| COc1cc(C(=O)NCCCCCC(=O)NNc2c3c(nc4ccccc24)CCCC3)cc(OC)c1OC | 7.74 |
| COc1cc(CCC(=O)NNc2c3c(nc4ccccc24)CCCC3)cc(OC)c1OC | 6.44 |
| COc1cc(C(=O)NCCCC(=O)NNc2c3c(nc4ccccc24)CCCC3)cc(OC)c1OC | 6.62 |
| COc1cc(CCC(=O)NCCCCC(=O)NNc2c3c(nc4ccccc24)CCCC3)cc(OC)c1OC | 7.23 |
| COc1cc(CCC(=O)NCCCCCC(=O)NNc2c3c(nc4ccccc24)CCCC3)cc(OC)c1OC | 8.08 |

Target: Cholinesterase (Homo sapiens, UniProt P06276)
Sequence (P06276 whole entry): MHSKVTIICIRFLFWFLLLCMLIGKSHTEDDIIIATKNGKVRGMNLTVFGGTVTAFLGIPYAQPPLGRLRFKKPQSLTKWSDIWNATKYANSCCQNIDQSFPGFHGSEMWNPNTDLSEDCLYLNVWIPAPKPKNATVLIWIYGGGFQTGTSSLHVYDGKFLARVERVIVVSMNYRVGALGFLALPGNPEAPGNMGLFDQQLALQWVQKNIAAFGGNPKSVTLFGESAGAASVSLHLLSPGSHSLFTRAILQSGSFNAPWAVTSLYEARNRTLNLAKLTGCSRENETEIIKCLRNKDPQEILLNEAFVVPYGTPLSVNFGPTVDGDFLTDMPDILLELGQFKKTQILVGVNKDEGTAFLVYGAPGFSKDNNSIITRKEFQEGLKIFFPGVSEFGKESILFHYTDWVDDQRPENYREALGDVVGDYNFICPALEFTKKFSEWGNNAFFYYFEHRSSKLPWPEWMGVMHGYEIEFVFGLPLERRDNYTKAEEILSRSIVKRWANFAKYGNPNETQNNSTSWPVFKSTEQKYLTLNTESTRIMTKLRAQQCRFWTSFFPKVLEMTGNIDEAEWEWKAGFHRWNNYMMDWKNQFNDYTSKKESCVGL
Assay: Inhibition of human plasma BChE
Assay type: cell-free
Method in brief: as §2

| SMILES | pIC50 |
| --- | --- |
| CCN(CC)C(C)C(=O)N1c2ccccc2Sc2ccccc21 (stereo not drawn) | 5.47 |
| COc1cc(C(=O)NCCCCCCC(=O)NNc2c3c(nc4ccccc24)CCCC3)cc(OC)c1OC | 9.28 |
| COc1cc(C(=O)NCCC(=O)NNc2c3c(nc4ccccc24)CCCC3)cc(OC)c1OC | 7.89 |
| COc1cc(C(=O)NCCCCCCCC(=O)NNc2c3c(nc4ccccc24)CCCC3)cc(OC)c1OC | 9.53 |
| COc1cc(C(=O)NCCCCC(=O)NNc2c3c(nc4ccccc24)CCCC3)cc(OC)c1OC | 8.77 |
| COc1cc(CCC(=O)NCCC(=O)NNc2c3c(nc4ccccc24)CCCC3)cc(OC)c1OC | 8.22 |
| COc1cc(C(=O)NNc2c3c(nc4ccccc24)CCCC3)cc(OC)c1OC | 8.77 |
| COc1cc(CCC(=O)NCC(=O)NNc2c3c(nc4ccccc24)CCCC3)cc(OC)c1OC | 7.62 |
| COc1cc(CCC(=O)NCCCC(=O)NNc2c3c(nc4ccccc24)CCCC3)cc(OC)c1OC | 9.65 |
| COc1cc(C(=O)NCC(=O)NNc2c3c(nc4ccccc24)CCCC3)cc(OC)c1OC | 7.56 |
| COc1cc(C(=O)NCCCCCC(=O)NNc2c3c(nc4ccccc24)CCCC3)cc(OC)c1OC | 9.01 |
| COc1cc(CCC(=O)NNc2c3c(nc4ccccc24)CCCC3)cc(OC)c1OC | 7.92 |
| COc1cc(C(=O)NCCCC(=O)NNc2c3c(nc4ccccc24)CCCC3)cc(OC)c1OC | 8.15 |
| COc1cc(CCC(=O)NCCCCC(=O)NNc2c3c(nc4ccccc24)CCCC3)cc(OC)c1OC | 9.86 |
| COc1cc(CCC(=O)NCCCCCC(=O)NNc2c3c(nc4ccccc24)CCCC3)cc(OC)c1OC | 9.85 |

Target: Cholinesterases; ACHE & BCHE (Homo sapiens) (UniProt P06276+P22303)
Sequence (P06276 whole entry, looked up): as the sequence (P06276 whole entry) above
Sequence (P22303 whole entry, looked up): as the sequence (P22303 whole entry) above
Assay: Selectivity for human BChE over human AChE
Method in brief: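 Ratio of IC50 for recombinant human AChE to IC50 for human plasma BChE. Both were measured by DTNB absorbance at 412 nm, pH 7.3, after 15 min enzyme–inhibitor preincubation at 25 °C. Acetyl- or butyrylthiocholine served as substrate. Each IC50 in duplicate from ≥4 inhibitor concentrations.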

| SMILES | Ratio IC50 |
| --- | --- |
| CCN(CC)C(C)C(=O)N1c2ccccc2Sc2ccccc21 (stereo not drawn) | 12000 |
| COc1cc(C(=O)NCCCCCCC(=O)NNc2c3c(nc4ccccc24)CCCC3)cc(OC)c1OC | 10.8 |
| COc1cc(C(=O)NCCC(=O)NNc2c3c(nc4ccccc24)CCCC3)cc(OC)c1OC | 6.97 |
| COc1cc(C(=O)NCCCCCCCC(=O)NNc2c3c(nc4ccccc24)CCCC3)cc(OC)c1OC | 17.9 |
| COc1cc(C(=O)NCCCCC(=O)NNc2c3c(nc4ccccc24)CCCC3)cc(OC)c1OC | 10.1 |
| COc1cc(CCC(=O)NCCC(=O)NNc2c3c(nc4ccccc24)CCCC3)cc(OC)c1OC | 22.4 |
| COc1cc(C(=O)NNc2c3c(nc4ccccc24)CCCC3)cc(OC)c1OC | 227 |
| COc1cc(CCC(=O)NCC(=O)NNc2c3c(nc4ccccc24)CCCC3)cc(OC)c1OC | 1.7 |
| COc1cc(CCC(=O)NCCCC(=O)NNc2c3c(nc4ccccc24)CCCC3)cc(OC)c1OC | 319 |
| COc1cc(C(=O)NCC(=O)NNc2c3c(nc4ccccc24)CCCC3)cc(OC)c1OC | 1.87 |
| COc1cc(C(=O)NCCCCCC(=O)NNc2c3c(nc4ccccc24)CCCC3)cc(OC)c1OC | 18.8 |
| COc1cc(CCC(=O)NNc2c3c(nc4ccccc24)CCCC3)cc(OC)c1OC | 30.2 |
| COc1cc(C(=O)NCCCC(=O)NNc2c3c(nc4ccccc24)CCCC3)cc(OC)c1OC | 33.8 |
| COc1cc(CCC(=O)NCCCCC(=O)NNc2c3c(nc4ccccc24)CCCC3)cc(OC)c1OC | 424 |
| COc1cc(CCC(=O)NCCCCCC(=O)NNc2c3c(nc4ccccc24)CCCC3)cc(OC)c1OC | 59.5 |

Target: Acetylcholinesterase (Electrophorus electricus) (UniProt O42275)
Assay: Inhibition of Electrophorus electricus AChE at 100 uM

| SMILES | Activity |
| --- | --- |
| CCN(CC)C(C)C(=O)N1c2ccccc2Sc2ccccc21 (stereo not drawn) | inactive |

Target: T1, Acetylcholinesterase
Assay: Inhibition of human AChE at 100 uM

| SMILES | Activity |
| --- | --- |
| CCN(CC)C(C)C(=O)N1c2ccccc2Sc2ccccc21 (stereo not drawn) | inactive |
